Assay [1] can be described thus: inhibitors of TNFa-induced NFkB p65 translocation, primary screen, imaging, HUVEC, MLSMR starter and 10KST1 sets (AID 438;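 active = inhibition above 20% together with a positive visual image hit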;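 also: compound added about 3h40 before a 20 min TNFalpha stimulation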;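 as to inhibition: signal is the nuclear over cytoplasmic p65 intensity ratio per well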). As to conditions: HUVEC TNFa-induced p65 nuclear translocation; cell count: measured here: nuclei count (cytotoxicity indicator), at 2.08 µM; inhibition: at 2 µM, stronger effect = higher value, 0% TNFa-plus-vehicle, 100% no-TNFa wells.
Assay [2] in a line: inhibitors of mutant huntingtin aggregation, primary screen, imaging, exon1htt(103Q)mCFP cells, high-content imaging (AID 483;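 active = visual image review flags a hit and inhibition of aggregation exceeds 20%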;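 also: compound exposure lasted 3 days before fixation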;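 as to nuclei count: percent of the per-plate median nuclei count of sample wells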). As to conditions: exon1htt(103Q)mCFP cell line, aggregate imaging, at 2 µM; inhibition of aggregation: stronger effect = higher value; nuclei count: measured here: cell count, toxicity.
Assay [3] in a line: inhibitors of E-selectin induction by TNFa, primary screen, imaging, HUVEC, immunofluorescence, MLSMR starter and 10KST1 sets (AID 487;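 active = visually confirmed hit in the image check and inhibition above 20%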;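 as to inhibition: signal is fraction of cell area covered by stained E-selectin grains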;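 as to nuclei count: 100% = median nuclei count of all wells on the same plate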). The following applies: HUVEC TNFalpha-induced E-selectin immunofluorescence imaging, at 2 µM; inhibition: stronger effect = higher value; nuclei count: measured here: cell number, toxicity.
Assay [4] addresses Voltage-gated potassium channel subunit beta-2 (Rattus norvegicus) (UniProt P62483). Nature of the assay: KvBeta enzyme negative modulators, primary screen, biochemical, NADPH fluorescence (AID 622;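 active = fluorescence slope higher than the sample average by over 3 SD, cut at about -0.22 in these data, passing the limit was not always enough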;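 also: slope of raw intensity against log time taken from 70 to 1610 s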). As to conditions: recombinant KvBeta, 4-cyanobenzaldehyde reduction, at 10 µM, stronger effect = higher value.
The target is the same in assay [5]. Nature of the assay: KvBeta positive modulators, primary screen, biochemical, NADPH fluorescence (AID 623;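 active = NADPH fluorescence slope more negative than the mean of all samples by about 3 SD, 99.7% confidence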;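 also: fluorescence intensity change per second fitted from 20 to 320 s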). As to conditions: Recombinant KvBeta, NADPH fluorescence decrease slope, 10 min; at 10 µM; stronger effect = lower value.
Assay [6] has as its target Alpha-2C adrenergic receptor (Homo sapiens) (UniProt P18825). Nature of the assay: modulators of alpha2C/GIRK thallium flux, primary screen, cell-based, HEK293 alpha2C/GIRK1/2 (AID 624;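 active = fluorescence slope after compound addition differing from the mean of all screened samples at 99.7% confidence, in either direction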;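 also: slope of fluorescence ratio to pre-addition baseline per second over 15 to 24 s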). As to conditions: thallium flux BTC fluorescence, at 10 µM, actives lie on both sides.
A short description of assay [7]: inhibitors of larval lipid processing in zebrafish, primary screen, whole organism, PED6 fluorescence, gall bladder and intestine (AID 686).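 Also: larvae 5 to 7 days old with five fish per well; signal comes from phospholipase A2 cleavage of quenched PED6 carried via bile; overnight exposure to compound and PED6 before scoring.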 The following applies: Zebrafish larvae PED6 lipid processing, fluorescence scoring; screened at 20 µM (by protocol). The method in brief:
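system = live zebrafish larvae aged 5-7 days, whole organism | probe or stimulus = ingested quenched lipid PED6 at 100 nM | doses = 20 µM single dose | timing = overnight exposure | detection = fluorescence microscopy with visual scoring of gall bladder and intestine | read-out = visual per-well fluorescence inhibition score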

Assay [8] can be described thus: inhibitors of Sendai virus-induced IRF3 signaling, primary screen, TLR/RLR signaling modifier project, cell-based, Sendai virus stimulus, luciferase, 10K MLSCN set (AID 602276;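 active = inhibition at or above 50% at 10 µM; inactive = inhibition below 50%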;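 also: firefly luciferase from ISG56 promoter only with Renilla not read in this screen; 0% = Sendai virus plus DMSO and 100% = medium plus DMSO without virus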). The following applies: HEK293 RL24 IRF3 luciferase reporter, at 10 µM, stronger effect = higher value. In general terms: In a reporter assay the amount or activity of a reporter protein is the signal.

Assay [9] in a line: inhibitors of poly I:C-induced TLR3 signaling, primary screen, cell-based, poly I:C stimulus, luciferase, 10K MLSCN set (AID 602277;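 active = inhibition of the reporter signal at or above 50%; inactive = inhibition below 50%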). As to conditions: HEK293-TLR3 RL24 IRF3 luciferase reporter, at 10 µM, stronger effect = higher value.

The structures appear in SMILES notation. The source made the active and inactive calls.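 The calls were made as follows, unless noted: active = a full or partial loss of lipid-probe fluorescence in the fish gall bladder, intestine or both, judged by eye; inactive = no fluorescence loss, or compound toxic to the fish.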

What is called inhibition is the drop in the measured response relative to a control, in per cent.

Sequence of Voltage-gated potassium channel subunit beta-2 (Rattus norvegicus) (P62483 whole entry, looked up): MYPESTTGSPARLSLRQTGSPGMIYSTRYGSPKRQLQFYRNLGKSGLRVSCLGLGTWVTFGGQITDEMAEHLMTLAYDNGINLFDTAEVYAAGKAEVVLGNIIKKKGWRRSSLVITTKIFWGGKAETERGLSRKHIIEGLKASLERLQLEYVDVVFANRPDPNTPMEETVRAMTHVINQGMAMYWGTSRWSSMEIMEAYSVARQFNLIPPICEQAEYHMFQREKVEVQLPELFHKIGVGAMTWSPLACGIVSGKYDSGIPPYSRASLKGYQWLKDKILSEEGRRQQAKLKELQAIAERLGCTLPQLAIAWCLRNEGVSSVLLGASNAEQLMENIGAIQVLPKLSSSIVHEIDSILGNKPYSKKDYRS
Sequence of Alpha-2C adrenergic receptor (Homo sapiens) (P18825 whole entry, looked up): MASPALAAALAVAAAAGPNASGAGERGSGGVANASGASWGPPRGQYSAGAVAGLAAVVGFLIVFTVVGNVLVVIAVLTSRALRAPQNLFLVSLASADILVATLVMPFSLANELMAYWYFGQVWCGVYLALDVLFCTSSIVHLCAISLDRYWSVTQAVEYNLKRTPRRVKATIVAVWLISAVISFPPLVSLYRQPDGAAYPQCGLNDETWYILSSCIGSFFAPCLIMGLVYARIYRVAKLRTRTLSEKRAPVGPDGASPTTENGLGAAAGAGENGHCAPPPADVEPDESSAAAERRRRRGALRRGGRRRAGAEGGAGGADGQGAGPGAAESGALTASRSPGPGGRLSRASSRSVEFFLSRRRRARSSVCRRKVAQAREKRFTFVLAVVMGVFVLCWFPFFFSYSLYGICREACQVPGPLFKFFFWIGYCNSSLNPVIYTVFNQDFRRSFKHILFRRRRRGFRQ

`CC(C)c1cc(C(=O)Nc2cccnc2)no1`: the cell count in [1] was found to be 250. Moreover, the inhibition in assay [1] was -2.8% (inactive); in assay [3], -9.6% (inactive); in [8], -22.1% (inactive); in [9], -67.3% (inactive). Moreover, the inhibition of aggregation in [2] is -12.9% (inactive). The nuclei count in assay [2] is 103%; in assay [3], 115%. The fluorescence slope in [4] was -0.398 (inactive). For the same compound, the NADPH fluorescence slope in assay [5] is -6.1e-05 (inactive). The slope in [6] was 0.00525 (inactive). The call in assay [7] was inactive.

In the case of `O=C(CN(c1ccc(F)cc1)S(=O)(=O)c1ccc2c(c1)OCCO2)Nc1cccnc1`, the cell count in assay [1] was 757. Further, the inhibition is 1.6% (inactive) in [1], -19.1% (inactive) in assay [3], 7.14% (inactive) in assay [8] and 18.5% (inactive) in assay [9]. In addition, in assay [2], the inhibition of aggregation was 7% (inactive). The values for the nuclei count in [2] and in [3] were 93.5% and 111%, respectively. The fluorescence slope in assay [4] is -0.453 (inactive). In addition, in assay [5], the NADPH fluorescence slope is -4.5e-05 (inactive). In addition, in [6], the slope was 0.00513 (inactive). The outcome in assay [7] was inactive.

As for `Cc1ccc(NC(=O)COC(=O)c2ccn(C)n2)cc1`, in [1], the cell count worked out at 521. Further, the inhibition in [1] is -2.1% (inactive); in assay [3], -28.3% (inactive); in assay [8], 17.1% (inactive); in assay [9], 22.3% (inactive). Moreover, in [2], the inhibition of aggregation was -15.4% (inactive). Also, the results for the nuclei count in [2] and in assay [3] were 89.1% and 109%, respectively. Besides, the fluorescence slope in assay [4] is -0.39 (inactive). Also, in [5], the NADPH fluorescence slope was 1.1e-05 (inactive). The slope in assay [6] is 0.0046 (inactive). In addition, the outcome in assay [7] was inactive.

For `O=C(CSc1nnc(-c2ccco2)n1CC1CCCO1)NC1CCCC1` (centres undefined), the cell count in [1] is 336. In addition, the inhibition is -6.2% (inactive) in assay [1], -15.3% (inactive) in [3], 7.82% (inactive) in assay [8] and 4.4% (inactive) in assay [9]. The inhibition of aggregation in assay [2] is 10.7% (inactive). Moreover, the figures for the nuclei count in assay [2] and in [3] were 101% and 121%, respectively. In addition, the fluorescence slope in assay [4] was -0.361 (inactive). Also, in assay [5], the NADPH fluorescence slope was -5.1e-05 (inactive). Also, the slope in assay [6] was 0.00445 (inactive). For the same compound, the call in [7] was inactive.

Take `C=CCOC(=O)CC(NC(=O)c1ccccc1)c1ccccc1` (centres undefined): the cell count in assay [1] is 510. The inhibition in [1] is 9.6% (inactive); in assay [3], -231% (inactive); in [8], 13.9% (inactive); in assay [9], 99% (active). Besides, the inhibition of aggregation in assay [2] is -15.9% (inactive). Further, the nuclei count in [2] came to 98.4%; in assay [3], 133%. Further, the fluorescence slope in [4] is -0.382 (inactive). The NADPH fluorescence slope in assay [5] was -6.2e-05 (inactive). In addition, in assay [6], the slope is 0.00447 (inactive). Also, the compound was called inactive in assay [7].

Consider `O=C(CCn1[nH]c(=O)c2ccccc2c1=O)NCCO`, for which the cell count in assay [1] stood at 588. Moreover, the inhibition in assay [1] is -6.5% (inactive); in assay [3] it was -35.4% (inactive); in assay [8], 1.06% (inactive); in assay [9], -8.68% (inactive). Further, in assay [2], the inhibition of aggregation is 0.4% (inactive). For the same compound, the nuclei count in assay [2] came out at 97.8%; in assay [3], 71.1%. Besides, the fluorescence slope in assay [4] is -0.361 (inactive). Further, the NADPH fluorescence slope in assay [5] was -5.6e-05 (inactive). Besides, the slope in assay [6] is 0.00681 (inactive). The compound was classed as inactive in assay [7].

For the compound `O=C(CN1CCN(c2nc(-c3ccc(Cl)cc3)cs2)CC1)NCc1ccco1`, the cell count in assay [1] turned out to be 638. Besides, the inhibition in assay [1] was -7.3% (inactive); in assay [3], -53.5% (inactive); in [8], -3.86% (inactive); in assay [9], 98.3% (active). In [2], the inhibition of aggregation is 9.3% (inactive). In addition, the nuclei count amounted to 90.1% in assay [2] and 108% in assay [3]. The fluorescence slope in assay [4] was -0.463 (inactive). Moreover, the NADPH fluorescence slope in assay [5] was -3.9e-05 (inactive). Besides, the slope in assay [6] is 0.00435 (inactive). Also, in [7], the outcome was inactive.

For the compound `Cc1ccc(OCC2Cn3c(nc4c3c(=O)n(C)c(=O)n4C)O2)cc1` (centres undefined), the cell count in assay [1] worked out at 423. Moreover, the inhibition was 1.8% (inactive) in assay [1], -13.1% (inactive) in [3], 17.1% (inactive) in [8] and 11.7% (inactive) in assay [9]. The inhibition of aggregation in [2] was 22.4% (inactive). The nuclei count in assay [2] worked out at 104%; in assay [3], 120%. Besides, the fluorescence slope in assay [4] was -0.406 (inactive). Further, the NADPH fluorescence slope in [5] was -2.7e-05 (inactive). Also, the slope in assay [6] was 0.00486 (inactive). Also, the call in [7] was inactive.

On to `COc1ccc(CCN(Cc2cc3cccc(C)c3[nH]c2=O)C(=O)N2CCCC2)cc1OC`, for which, in assay [1], the cell count is 207. The inhibition in assay [1] is 2.1% (inactive); in assay [3], 11.6% (inactive); in assay [8], 10.3% (inactive); in [9] it was 16.5% (inactive). Moreover, the inhibition of aggregation in [2] is 8.7% (inactive). The nuclei count stood at 94.8% in assay [2] and 91.3% in assay [3]. Moreover, the fluorescence slope in assay [4] is -0.458 (inactive). Further, the NADPH fluorescence slope in assay [5] was -8.2e-05 (inactive). The slope in assay [6] was 0.00488 (inactive). In addition, the compound was called inactive in assay [7].

`CCCCN1CN(S(=O)(=O)c2cccs2)c2nc3ccccc3nc21`: the cell count in assay [1] was 253. Also, the inhibition is -13% (inactive) in [1], 0.2% (inactive) in [3], -4.14% (inactive) in assay [8] and -4.36% (inactive) in [9]. For the same compound, the inhibition of aggregation in assay [2] is 0.5% (inactive). For the same compound, the nuclei count in assay [2] came to 83.1%; in [3], 91.6%. Moreover, the fluorescence slope in assay [4] is -0.393 (inactive). The NADPH fluorescence slope in assay [5] was -5.6e-05 (inactive). For the same compound, the slope in assay [6] is 0.00634 (inactive). Also, the compound was called inactive in [7].

Consider `O=C(Nc1ccncc1)c1cc2ccccc2o1`, for which, in [1], the cell count turned out to be 165. The inhibition in assay [1] is 2.1% (inactive); in assay [3] it was -106% (inactive); in assay [8], -36.5% (inactive); in assay [9], -115% (inactive). The inhibition of aggregation in assay [2] is 35.8% (inactive). Besides, the results for the nuclei count in assay [2] and in [3] were 101% and 140%, respectively. Further, the fluorescence slope in [4] is -0.382 (inactive). Moreover, the NADPH fluorescence slope in assay [5] was -4.4e-05 (inactive). Moreover, the slope in assay [6] is 0.00527 (inactive). Also, the outcome in assay [7] was “inactive; toxic”.

As to `COc1ccc(C(=O)CSc2nnc(-c3ccc(C)cc3)o2)cc1`, the cell count in assay [1] worked out at 419. Besides, the inhibition in assay [1] was 11.2% (inactive); in assay [3] it was -69.4% (inactive); in assay [8], -16.3% (inactive); in assay [9] it was -18.5% (inactive). In addition, in assay [2], the inhibition of aggregation is -14.9% (inactive). Further, the nuclei count was found to be 109% in assay [2] and 112% in assay [3]. The fluorescence slope in assay [4] is -0.371 (inactive). In addition, in [5], the NADPH fluorescence slope was -1.3e-05 (inactive). In addition, the slope in [6] is 0.00862 (inactive). Besides, in assay [7], the compound was called inactive.

Values taken from PubChem BioAssay.
